PMC10650344 (RSC Medicinal Chemistry, 2023)
In brackets after ≈: the same amount, converted by molar mass.

Columns and labels:
[1] = system: differentiated SHSY-5Y cells; assay: MTT cell viability; type: cell-based, human; conditions: 12.5–100 μg mL^−1, 24 h
In short: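 Neuron-like cultures made by differentiating SH-SY5Y with 10 μM retinoic acid for 8 days, then 25 nM BDNF for 5 days. Cells incubated 24 h with test compound at 12.5–100 μg mL⁻¹. Controls: untreated cells, and cells given 1.0% Triton X-100. MTT (5 mg mL⁻¹ solution) added for 3 h at 37 °C, formazan dissolved in DMSO, absorbance read at 570 nm. Three independent experiments, mean ± SD.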

[2] = system: differentiated SHSY-5Y cells; assay: Genotoxicity analysis by Hoechst 33258 fluorescent nuclear staining; type: cell-based, human; conditions: for genotoxic properties on the differentiated SHSY-5Y cells: 100 μg mL^−1; for Mean NA/1000 cells ± SD: 100 μg mL^−1, 24 h, nuclear abnormalities
In short: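 SH-SY5Y differentiated with 10 μM retinoic acid for 8 days (medium refreshed every 2 days), then 25 nM BDNF for 5 days. Test compound applied for 24 h. Cells washed in PBS, fixed in 4% paraformaldehyde at 4 °C for 30 min, then stained with Hoechst 33258 (1 mM) for 5 min at room temperature. Micronuclei, lobbed and notched nuclei scored by fluorescence microscopy in 1000 cells per treatment, in triplicate.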

[3] = Experimental water solubility by HPLC; type: physicochemical
[4] = log P by shake-flask method; type: physicochemical; conditions: n-octanol/phosphate buffer solution (PBS), pH 7.4
In short: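 Shake-flask partition. About 5 mg of test compound dissolved in 1 mL n-octanol and mixed with an equal volume of PBS, pH 7.4. Mixture inverted 200 times over 5 min, then left 30 min to separate. Each phase assayed by HPLC (C18, 250 × 4.6 mm, isocratic H₂O/ACN + 0.1% TFA, 1 mL min⁻¹). log P taken from the concentration ratio of unionized compound between the phases.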

[5] = system: Aβ1–42 aggregation; type: cell-based, human; conditions: Congo red staining, experimental AD model
In short: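 Differentiated SH-SY5Y cells (retinoic acid, then BDNF) given 20 μM pre-fibrillised Aβ1–42 with test compound. Cells then fixed with 4% paraformaldehyde in PBS at 4 °C for 30 min and PBS-washed. Congo red (1 μM) added for 1 h in the dark, followed by three PBS washes. Bound dye extracted with DMSO, with absorbance read at 497 nm.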

[6] = system: differentiated SHSY-5Y cell cultures; type: cell-based, human; conditions: compound 50 μg mL^−1, Aβ1–42 20 μM, 24 h
In short: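 AD model: SH-SY5Y cells differentiated with retinoic acid then BDNF, then exposed to 20 μM Aβ1–42 (fibrillised 24 h in medium). 10⁵ cells seeded; Aβ1–42 with or without test compound (25 or 50 μg mL⁻¹) for 24 h. Cells trypsinised 3 min at 37 °C, spun 500 × g 5 min, stained in binding buffer with Annexin V-FITC and propidium iodide 5 min at room temperature, then analysed by flow cytometry.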

SMILES	cytotoxic effect on the differentiated SHSY-5Y cells (MTT cell viability) [1]	genotoxic properties on the differentiated SHSY-5Y cells [2]	Mean NA/1000 cells ± SD [2] [NA/1000 cells]	solubility [3] [µg/mL]	logP [4]	preventive activity against Aβ1–42 aggregation [5]	reduction of the apoptotic cell death ratio [6] [%]
Brc1ccc(-c2csc(/C=C/c3ccccc3)n2)cc1 [6e, (E)-4-(4-Bromophenyl)-2-styrylthiazole]	no cytotoxic effect	did not enhance the genotoxic properties	0.017	0.0175 (≈ 0.0511 µM)	4.87	–	–
COc1ccc(/C=C/c2nc(-c3ccc(OC)cc3)cs2)cc1 [6i, (E)-4-(4-Methoxyphenyl)-2-(4-methoxystyryl)thiazole]	no cytotoxic effect	did not enhance the genotoxic properties	0.017	0.0719 (≈ 0.222 µM)	4.18	over 80%	30
